We go through 5 molecules from ChEMBL document CHEMBL2331506, “Design, synthesis, antiviral and cytostatic evaluation of novel isoxazolidine nucleotide analogues with a carbamoyl linker” (Bioorg Med Chem, 2013).

Data set [1] deals with Human immunodeficiency virus 1. Briefly: Antiviral activity against Human immunodeficiency virus 1 3B infected in human CEM cells assessed as reduction of virus-induced giant cell formation at 250 uM after 4 to 5 days. Format: functional, organism-based. Particulars: CCRF-CEM. An outline of the steps: (§1)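 CEM cells at 3 × 10^5 cells/mL were infected with HIV at 100 CCID50 per mL in the presence of compound dilutions. They were held 4–5 days at 37 °C in humidified CO2. Syncytium (giant cell) formation was scored microscopically, and EC50 was taken as the concentration inhibiting giant cell formation by 50%.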

The test system of a further data set is HEL. Description: Cytotoxicity against human HEL cells assessed as alteration of cell morphology up to 100 uM by microscopic analysis. Format: cell-based. An outline of the steps:
(§2)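 Uninfected host-cell cultures were exposed to compound and examined by microscopy. Cytotoxicity was expressed as the minimum cytotoxic concentration (MCC) causing a microscopically detectable alteration of normal cell morphology.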

Data set [2] in a line: Cytotoxicity against cat CRFK cells assessed as alteration of cell morphology up to 100 uM by microscopic analysis. Format: cell-based, Felis catus. An outline of the steps:
as §2

Data set [3] concerns Respiratory syncytial virus. Description: Antiviral activity against Respiratory syncytial virus long infected in human HeLa cells assessed as reduction of virus-induced cytopathogenicity at 250 uM. Format: functional, organism-based. An outline of the steps: (§3)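 Confluent monolayers (HEL fibroblasts, Vero, or HeLa cells as listed) were infected with 100 CCID50 of virus in the presence of varying compound concentrations. Virus-induced cytopathicity or plaque formation was scored once cytopathicity was complete in untreated infected controls. EC50 was taken as the concentration reducing cytopathogenicity or plaque formation by 50%.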

Data set [4] deals with Human immunodeficiency virus 2. Briefly: Antiviral activity against Human immunodeficiency virus 2 ROD infected in human CEM cells assessed as reduction of virus-induced giant cell formation at 250 uM after 4 to 5 days. To be noted: CCRF-CEM. Format: functional, organism-based. An outline of the steps:
as §1

The next data set deals with Coxsackievirus B4. Briefly: Antiviral activity against Coxsackievirus B4 infected in african green monkey Vero cells assessed as reduction of virus-induced cytopathogenicity at 250 uM. It counts as functional, organism-based. The gist of the method:
as §3

The next data set relates to CCRF-CEM. Briefly: Cytostatic activity against human CEM cells assessed as inhibition of cell proliferation after 72 hrs by Coulter counter analysis. Format: functional, cell-based. The gist of the method: (§4)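 Each well received (5–7.5) × 10^4 tumor cells plus compound. L1210 cells grew 48 h and CEM and HeLa cells grew 72 h, at 37 °C in humidified CO2. Cells were then counted electronically, and IC50 was taken as the concentration inhibiting proliferation by 50%.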

Data set [5] deals with Human alphaherpesvirus 1. Description: Antiviral activity against Herpes simplex virus 1 KOS infected in human HEL cells assessed as reduction of virus-induced cytopathogenicity at 250 uM. It counts as functional, organism-based. The gist of the method: as §3
For data set [6], the system named is Influenza A virus. Briefly: Antiviral activity against Influenza A virus H3N2 infected in dog MDCK cells assessed as reduction of virus-induced cytopathogenicity at 250 uM. It counts as functional, organism-based. An outline of the steps:
(§5)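 Confluent cell monolayers were infected with 100 CCID50 of virus while exposed to varying compound concentrations. Cytopathicity was scored once it was complete in untreated infected controls. EC50 was taken as the concentration that reduced virus-induced cytopathogenicity by 50%.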

For data set [7], the system named is Vesicular stomatitis virus. Briefly: Antiviral activity against Vesicular stomatitis virus infected in human HeLa cells assessed as reduction of virus-induced cytopathogenicity at 250 uM. It counts as functional, organism-based. The gist of the method: as §5
Data set [8] concerns Mammalian orthoreovirus 1. Briefly: Antiviral activity against Reovirus 1 infected in african green monkey Vero cells assessed as reduction of virus-induced cytopathogenicity at 250 uM. It counts as functional, organism-based. The gist of the method:
as §3

A further data set relates to Sindbis virus. Briefly: Antiviral activity against Sindbis virus infected in african green monkey Vero cells assessed as reduction of virus-induced cytopathogenicity at 250 uM. Format: functional, organism-based. An outline of the steps:
as §3

Data set [9] deals with Human alphaherpesvirus 1. Description: Antiviral activity against thymidine kinase-deficient, ACV-resistant Herpes simplex virus 1 KOS infected in human HEL cells assessed as reduction of virus-induced cytopathogenicity at 250 uM. It counts as functional, organism-based. An outline of the steps:
as §5

For data set [10], the system named is Vesicular stomatitis virus. Description: Antiviral activity against Vesicular stomatitis virus infected in human HEL cells assessed as reduction of virus-induced cytopathogenicity at 250 uM. It counts as functional, organism-based. An outline of the steps:
as §5

Data set [11] has as its system Influenza A virus. Description: Antiviral activity against Influenza A virus H1N1 infected in dog MDCK cells assessed as reduction of virus-induced cytopathogenicity at 250 uM. It counts as functional, organism-based. An outline of the steps: as §5
A further data set has as its system Human respirovirus 3. Briefly: Antiviral activity against Parainfluenza virus 3 infected in african green monkey Vero cells assessed as reduction of virus-induced cytopathogenicity at 250 uM. Format: functional, organism-based. The gist of the method:
as §3

For a further data set, the system named is Felid alphaherpesvirus 1. Description: Antiviral activity against Feline herpes virus infected in cat CRFK cells assessed as reduction of virus-induced cytopathogenicity at 250 uM. Format: functional, organism-based.
The test system of another data set is Influenza B virus. Description: Antiviral activity against Influenza B virus infected in dog MDCK cells assessed as reduction of virus-induced cytopathogenicity at 250 uM. It counts as functional, organism-based. The gist of the method:
as §5

In another data set the test system is L1210. Briefly: Cytostatic activity against mouse L1210 cells assessed as inhibition of cell proliferation after 48 hrs by Coulter counter analysis. Format: functional, cell-based. To be noted: L1210, 48 h. The gist of the method: as §4
For data set [12], the system named is HeLa. Briefly: Cytostatic activity against human HeLa cells assessed as inhibition of cell proliferation after 72 hrs by Coulter counter analysis. It counts as functional, cell-based. The gist of the method: as §4
A further data set deals with MDCK. Description: Cytotoxicity against dog MDCK cells assessed as alteration of cell morphology up to 100 uM by microscopic analysis. Format: cell-based, Canis lupus familiaris. The gist of the method: as §2
A further data set has as its system Feline coronavirus. Briefly: Antiviral activity against Feline coronavirus infected in cat CRFK cells assessed as reduction of virus-induced cytopathogenicity at 250 uM. Format: functional, organism-based.
The test system of another data set is Vero. Briefly: Cytotoxicity against african green monkey Vero cells assessed as alteration of cell morphology up to 100 uM by microscopic analysis. It counts as cell-based. Particulars: chlorocebus sabaeus. An outline of the steps: as §2
The next data set concerns Punta Toro virus. Briefly: Antiviral activity against Punta Toro virus infected in african green monkey Vero cells assessed as reduction of virus-induced cytopathogenicity at 250 uM. It counts as functional, organism-based. An outline of the steps: as §3
The subject of a further data set is Human alphaherpesvirus 2. Briefly: Antiviral activity against Herpes simplex virus 2 G infected in human HEL cells assessed as reduction of virus-induced cytopathogenicity at 250 uM. It counts as functional, organism-based. To be noted: strain G. The gist of the method:
as §3

The subject of data set [13] is HeLa. Briefly: Cytotoxicity against human HeLa cells assessed as alteration of cell morphology up to 100 uM by microscopic analysis. Format: cell-based. An outline of the steps: as §2

The source made the active and inactive calls. How the calls were made is not given here.

For the molecule `CCOP(=O)(OCC)[C@H]1C[C@H](C(=O)Nc2ccc(Br)cc2)ON1C` (mixture of isomers), the inhibition result (in data set [1]; in [3]; in [4]; in the data set on Coxsackievirus B4; in the data set on Human alphaherpesvirus 1 [5]; in the data set on Influenza A virus [6]) was “inactive” throughout. Moreover, the inhibition result (in [7]; in [8]; with Sindbis virus; in the data set on Human alphaherpesvirus 1 [9]; in data set [10]; in the data set with Influenza A virus [11]) was “inactive” each time. For the same molecule, the inhibition result in the data set with Human respirovirus 3, in the data set on Felid alphaherpesvirus 1, with Influenza B virus, in the data set on Feline coronavirus, in the data set with Punta Toro virus and with Human alphaherpesvirus 2 was “inactive” each time. The Activity entry (with HEL; in data set [2]; in the data set on MDCK; with Vero; in the data set on HeLa [13]) was “Non-toxic” throughout. For the same molecule, the IC50 in the data set with CCRF-CEM is 227 µM; in the data set on L1210, 177 µM; with HeLa [12] it was not below 250 µM.
`CCOP(=O)(OCC)[C@@H]1C[C@H](C(=O)Nc2cccc(C#N)c2)ON1C` (racemic): the inhibition result (in [1]; in data set [3]; in data set [4]; in the data set on Coxsackievirus B4; in the data set on Human alphaherpesvirus 1 [5]; in the data set with Influenza A virus [6]) was “inactive” throughout. Moreover, the inhibition entry (in data set [7]; in [8]; with Sindbis virus; with Human alphaherpesvirus 1 [9]; in data set [10]; in the data set with Influenza A virus [11]) was “inactive” throughout. Also, the inhibition entry with Human respirovirus 3, with Felid alphaherpesvirus 1, in the data set on Influenza B virus, with Feline coronavirus, in the data set with Punta Toro virus and with Human alphaherpesvirus 2 was “inactive” in each case. The Activity result (in the data set on HEL; in data set [2]; with MDCK; in the data set on Vero; with HeLa [13]) was “Non-toxic” in each case.
Consider `CCOP(=O)(OCC)[C@@H]1C[C@H](C(=O)Nc2cccc(C(C)=O)c2)ON1C` (racemic), for which the inhibition result (in data set [1]; in data set [3]; in data set [4]; in the data set with Coxsackievirus B4; in the data set on Human alphaherpesvirus 1 [5]; with Influenza A virus [6]) was “inactive” throughout. The inhibition result (in data set [7]; in data set [8]; in the data set with Sindbis virus; in the data set with Human alphaherpesvirus 1 [9]; in data set [10]; with Influenza A virus [11]) was “inactive” in each case. The inhibition result in the data set with Human respirovirus 3, in the data set on Felid alphaherpesvirus 1, with Influenza B virus, with Feline coronavirus, in the data set with Punta Toro virus and in the data set on Human alphaherpesvirus 2 was “inactive” each time. Further, the Activity entry (in the data set with HEL; in [2]; in the data set with MDCK; in the data set on Vero; in the data set with HeLa [13]) was “Non-toxic” in each case.
On to `CCOP(=O)(OCC)[C@H]1C[C@H](C(=O)Nc2cccc(C(C)=O)c2)ON1C` (mixture of isomers), for which the inhibition entry (in data set [1]; in data set [3]; in data set [4]; in the data set on Coxsackievirus B4; in the data set on Human alphaherpesvirus 1 [5]; with Influenza A virus [6]) was “inactive” each time. The inhibition result (in data set [7]; in data set [8]; in the data set on Sindbis virus; in the data set with Human alphaherpesvirus 1 [9]; in [10]; in the data set on Influenza A virus [11]) was “inactive” each time. Further, the inhibition entry in the data set with Human respirovirus 3, in the data set on Felid alphaherpesvirus 1, with Influenza B virus, with Feline coronavirus, in the data set with Punta Toro virus and in the data set with Human alphaherpesvirus 2 was “inactive” throughout. For the same molecule, the Activity entry (in the data set with HEL; in data set [2]; with MDCK; in the data set with Vero; with HeLa [13]) was “Non-toxic” in each case.
In the case of `CCOP(=O)(OCC)[C@@H]1C[C@H](C(=O)Nc2ccccc2[N+](=O)[O-])ON1C` (mixture of isomers), the inhibition entry (in [1]; in [3]; in data set [4]; in the data set on Coxsackievirus B4; in the data set on Human alphaherpesvirus 1 [5]; in the data set on Influenza A virus [6]) was “inactive” in each case. Further, the inhibition entry (in [7]; in data set [8]; in the data set with Sindbis virus; in the data set on Human alphaherpesvirus 1 [9]; in data set [10]; in the data set on Influenza A virus [11]) was “inactive” in each case. Moreover, the inhibition entry in the data set on Human respirovirus 3, with Felid alphaherpesvirus 1, with Influenza B virus, in the data set on Feline coronavirus, with Punta Toro virus and in the data set on Human alphaherpesvirus 2 was “inactive” each time. Moreover, the Activity result (in the data set with HEL; in data set [2]; in the data set on MDCK; with Vero; with HeLa [13]) was “Non-toxic” each time.
